Measured values from ChEMBL document CHEMBL1828628, “Discovery of a tetrahydroisoquinoline-based hydroxamic acid derivative (ZYJ-34c) as histone deacetylase inhibitor with potent oral antitumor activities” (J Med Chem, 2011).
Active and inactive are the calls of the source. The calls are words filed in the database; no cut-off is given here.

Columns and labels:
[1] = system: Mus musculus; assay: Toxicity in mouse H22 cells xenografted Kunming mouse assessed as change in body weight at 90 mg/kg, po qd for 19 days; format: organism-based; design: dose 90 mg/kg, route oral; details: in vivo, 456 h
[2] = system: Mus musculus; assay: Toxicity in mouse H22 cells xenografted Kunming mouse assessed as signs of organ toxicity at 90 mg/kg, po qd for 19 days; format: organism-based; design: dose 90 mg/kg, route oral; details: in vivo, 456 h
[3] = system: MDA-MB-231; assay: Antitumor activity against human MDA-MB-231 cells xenografted in BALB/c nu mouse assessed as tumor growth inhibition at 90 mg/kg, ip qd for 19 days relative to control; format: functional; details: route intraperitoneal; for inhibition in vivo at 90 mg/kg: Mus musculus, MDA-MB-231, ip, 456 h, read-out: TGI
[4] = system: H22; assay: Antitumor activity against mouse H22 cells xenografted in Kunming mouse assessed as reduction of pulmonary metastatic nodes in lungs at 90 mg/kg, po qd for 14 days; format: functional, organism-based; design: dose 90 mg/kg
[5] = biological target: 72 kDa type IV collagenase (Homo sapiens) (UniProt P08253); assay: Inhibition of MMP2
72 kDa type IV collagenase (Homo sapiens), sequence (P08253 110-660 limits assumed): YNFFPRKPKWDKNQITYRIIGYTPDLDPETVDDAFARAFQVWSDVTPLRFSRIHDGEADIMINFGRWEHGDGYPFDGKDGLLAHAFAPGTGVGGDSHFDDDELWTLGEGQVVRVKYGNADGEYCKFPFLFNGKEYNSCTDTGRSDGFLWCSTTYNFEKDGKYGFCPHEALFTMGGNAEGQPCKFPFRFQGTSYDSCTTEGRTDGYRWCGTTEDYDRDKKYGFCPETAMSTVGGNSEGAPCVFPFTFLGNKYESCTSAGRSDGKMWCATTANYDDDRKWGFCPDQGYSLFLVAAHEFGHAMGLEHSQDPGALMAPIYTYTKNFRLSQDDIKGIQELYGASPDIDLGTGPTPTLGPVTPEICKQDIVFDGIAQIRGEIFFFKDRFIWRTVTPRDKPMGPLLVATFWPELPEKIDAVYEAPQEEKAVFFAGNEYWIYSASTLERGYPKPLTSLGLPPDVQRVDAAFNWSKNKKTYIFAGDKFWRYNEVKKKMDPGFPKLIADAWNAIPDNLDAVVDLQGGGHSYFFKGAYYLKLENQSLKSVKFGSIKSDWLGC

[6] = biological target: Aminopeptidase N (Homo sapiens) (UniProt P15144); assay: Inhibition of aminopeptidase N
Aminopeptidase N (Homo sapiens), sequence (P15144 whole entry): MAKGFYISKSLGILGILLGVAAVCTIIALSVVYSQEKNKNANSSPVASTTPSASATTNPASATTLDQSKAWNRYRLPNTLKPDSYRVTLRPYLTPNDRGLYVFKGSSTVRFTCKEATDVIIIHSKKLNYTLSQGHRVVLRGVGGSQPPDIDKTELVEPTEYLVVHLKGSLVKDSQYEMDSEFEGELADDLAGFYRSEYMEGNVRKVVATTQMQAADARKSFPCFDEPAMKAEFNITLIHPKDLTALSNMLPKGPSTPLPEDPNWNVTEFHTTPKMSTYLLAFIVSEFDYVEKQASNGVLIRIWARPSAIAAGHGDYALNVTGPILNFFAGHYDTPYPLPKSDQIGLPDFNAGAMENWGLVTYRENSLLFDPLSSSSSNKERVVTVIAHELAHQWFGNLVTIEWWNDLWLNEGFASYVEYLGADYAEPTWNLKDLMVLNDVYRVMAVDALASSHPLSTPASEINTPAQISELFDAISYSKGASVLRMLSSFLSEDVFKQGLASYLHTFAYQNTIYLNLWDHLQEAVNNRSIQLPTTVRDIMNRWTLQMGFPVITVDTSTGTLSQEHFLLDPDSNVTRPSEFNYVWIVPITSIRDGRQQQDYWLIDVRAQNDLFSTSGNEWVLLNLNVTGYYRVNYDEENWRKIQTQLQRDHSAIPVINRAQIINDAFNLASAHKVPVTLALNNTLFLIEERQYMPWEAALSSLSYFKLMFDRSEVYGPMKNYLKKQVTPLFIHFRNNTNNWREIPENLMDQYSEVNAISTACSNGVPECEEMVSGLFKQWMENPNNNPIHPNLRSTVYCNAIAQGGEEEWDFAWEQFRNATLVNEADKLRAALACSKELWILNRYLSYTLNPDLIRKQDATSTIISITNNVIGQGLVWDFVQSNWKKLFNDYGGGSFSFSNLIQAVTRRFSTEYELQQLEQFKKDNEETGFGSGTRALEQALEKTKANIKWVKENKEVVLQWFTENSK

[7] = system: Mus musculus; assay: Toxicity in human MDA-MB-231 cells xenografted BALB/c nu mouse assessed as change in body weight at 90 mg/kg, ip qd for 19 days; format: organism-based; design: dose 90 mg/kg, route intraperitoneal; details: in vivo, 456 h
In short: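 Female BALB/c-nu mice, 5–6 weeks old, bearing subcutaneous right-flank xenografts. Mice were randomized 6 per group at about 100 mm3 tumor size. Dosing was oral or intraperitoneal for 19 days; controls received an equal volume of PBS containing DMSO. Body weight was monitored regularly during treatment, and tumors were measured by caliper every three days.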

[8] = system: MDA-MB-231; assay: Cell cycle arrest in human MDA-MB-231 cells assessed as accumulation at G2 phase at 5 uM after 48 hrs using propidium iodide staining by flow cytometric analysis; format: functional, cell-based
In short: (§1)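 MDA-MB-231 cells were seeded at 4 × 10^5 per well and incubated overnight, then treated for 48 h. Cells were fixed overnight in 70% ethanol phosphate buffer and washed twice with PBS. They were treated with DNase-free RNase A (1 mg/mL) for 30 min, then stained with propidium iodide for 30 min in the dark at room temperature. DNA content was read by FACScan flow cytometry.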

[9] = system: MDA-MB-231; assay: Cell cycle arrest in human MDA-MB-231 cells assessed as accumulation at G1 phase at 1 uM after 48 hrs using propidium iodide staining by flow cytometric analysis; format: functional, cell-based; in short: as §1

| SMILES | Activity [1] | Activity [2] | inhibition in vivo at 90 mg/kg [3] | T/C [3] | Activity [4] | inhibition [5] | inhibition [6] | Activity [7] | Activity [8] | Activity [9] |
| --- | --- | --- | --- | --- | --- | --- | --- | --- | --- | --- |
| CC[C@H](C)[C@@H](CN1Cc2cc(OCC(=O)NO)ccc2C[C@H]1C(=O)Nc1ccc(OC)cc1)NC(=O)CC(C)(C)C | Non-toxic | Non-toxic | -9% | 87% | Active | inactive | Active | Non-toxic |  |  |
| O=C(CCCCCCC(=O)Nc1ccccc1)NO |  |  |  |  | inactive | inactive |  |  | Active | Active |
| CC[C@H](C)[C@H](NC(=O)OC(C)(C)C)C(=O)N1Cc2cc(OCC(=O)NO)ccc2C[C@H]1C(=O)Nc1ccc(OC)cc1 | Non-toxic | Non-toxic | 40% | 63% | Active | inactive | Active | Non-toxic |  |  |
| CC[C@H](C)[C@@H](CN1Cc2cc(OCC(=O)NO)ccc2C[C@H]1C(=O)Nc1ccc(OC)cc1)NC(=O)OC(C)(C)C | Non-toxic | Non-toxic | 55% | 47% | Active | inactive | Active | Non-toxic |  |  |
